Experimental data collected from several papers.
Compare with care: the assays were run in different laboratories.
Cell line: MDA-MB-231
Effect on: cell growth or viability

| Structure (SMILES) | technique | time | GI50 |
| --- | --- | --- | --- |
| COc1cc2c(cc1OS(N)(=O)=O)CCN(Cc1cc(Cl)c(OC)c(OC)c1)C2 | WST-1 | 96 h | 40 nM |
| COc1cc2c(cc1OS(N)(=O)=O)CCN(Cc1ccc(OC)c(OC)c1OC)C2 | WST-1 | 96 h | 11900 nM |
| CCOc1c(OC)cc(CN2CCc3cc(OS(N)(=O)=O)c(OC)cc3C2)cc1OC | WST-1 | 96 h | 70 nM |
| CC(=O)c1c(C)c2cnc(Nc3ccc(N4CCNCC4)cn3)nc2n(C2CCCC2)c1=O | resazurin | – | 250 nM |
| Cc1cc2c(cc1N1C(=O)c3cccc4c(CCCO)ccc(c34)C1=O)n(C)c(=O)n2C (racemic) | resazurin | – | > 10000 nM |
| COc1cc2c(cc1O)CCN(Cc1cc(Br)c(OC)c(OC)c1)C2 | WST-1 | 96 h | 200 nM |
| COc1ccc(OC)c(CN2CCc3cc(O)c(OC)cc3C2)c1 | WST-1 | 96 h | 37000 nM |
| COc1cc2c(cc1O)CC[C@@H]1[C@@H]2CC[C@]2(C)[C@@H](O)CC[C@@H]12 | – | 48 h | 1700 nM |
| COc1ccc(OC)c(CN2CCc3cc(OS(N)(=O)=O)c(OC)cc3C2)c1 | WST-1 | 96 h | 1850 nM |
| COc1cccc2c1C(=O)c1c(O)c3c(c(O)c1C2=O)C[C@@](O)(C(=O)CO)C[C@@H]3O[C@H]1C[C@H](N)[C@H](O)[C@H](C)O1 | MTT | 72 h | 53.3 nM |
